Source: ChEMBL document CHEMBL1148738, “Design, synthesis, and in vitro evaluation of carbamate derivatives of 2-benzoxazolyl- and 2-benzothiazolyl-(3-hydroxyphenyl)-methanones as novel fatty acid amide hydrolase inhibitors” (J Med Chem, 2007)
Active and inactive are the calls of the source. The rule behind the calls is not given here.

What was measured:
[1] = species on record: Rattus norvegicus; assay: Inhibition of MAGL in Wistar rat cerebellar membrane at 100 uM; type: cell membranes; conditions: Cerebellum
Procedure, shortened: (§1)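 Cerebellar membranes from 4-week-old male Wistar rats. Preincubation 30 min at 25 °C: 10 µg protein, 44 mM Tris-HCl pH 7.4, 0.9 mM EDTA, 0.5% BSA, 1.25% DMSO. Incubation 90 min at 25 °C: 5 µg protein, 54 mM Tris-HCl, 1.1 mM EDTA, 100 mM NaCl, 5 mM MgCl2, 0.5% BSA, 50 µM 2-AG. Samples at 0 and 90 min stopped with acidified acetonitrile (pH 3.0). 2-AG and arachidonic acid quantified by HPLC-UV at 211 nm from peak areas.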

[2] = biological target: T1, Fatty-acid amide hydrolase 1 (Rattus norvegicus) (UniProt P97612); assay: Inhibition of FAAH activity in Wistar rat brain assessed as remaining enzyme activity at 10 uM; values are per cent of control
T1 sequence (whole entry): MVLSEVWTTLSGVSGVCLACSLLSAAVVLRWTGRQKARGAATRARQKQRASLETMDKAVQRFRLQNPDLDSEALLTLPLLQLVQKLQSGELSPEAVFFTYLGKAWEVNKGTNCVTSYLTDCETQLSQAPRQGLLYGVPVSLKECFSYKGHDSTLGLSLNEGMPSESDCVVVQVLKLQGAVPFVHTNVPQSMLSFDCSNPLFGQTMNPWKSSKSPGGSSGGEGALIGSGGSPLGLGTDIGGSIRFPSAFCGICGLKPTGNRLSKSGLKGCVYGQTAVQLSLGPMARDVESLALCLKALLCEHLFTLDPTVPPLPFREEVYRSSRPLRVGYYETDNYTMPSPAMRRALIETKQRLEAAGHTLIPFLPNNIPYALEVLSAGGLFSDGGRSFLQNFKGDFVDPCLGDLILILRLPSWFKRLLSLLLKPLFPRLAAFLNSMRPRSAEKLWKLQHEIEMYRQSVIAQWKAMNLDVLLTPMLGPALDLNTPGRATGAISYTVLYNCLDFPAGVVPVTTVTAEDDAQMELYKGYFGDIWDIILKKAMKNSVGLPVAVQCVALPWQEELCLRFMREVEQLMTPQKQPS

[3] = Inhibition of MAGL in Wistar rat cerebellar membrane; type: cell membranes, Cerebellum; procedure, shortened: as §1
[4] = biological target: T2, Fatty-acid amide hydrolase 1 (Rattus norvegicus, UniProt P97612); assay: Inhibition of FAAH activity in Wistar rat brain
T2 sequence (P97612 whole entry): T1 sequence (whole entry)
Procedure, shortened: (§2)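 Enzyme source: supernatant (10 000 g, 20 min, 4 °C) of whole-brain-minus-cerebellum homogenate from 8-week-old male Wistar rats in 0.1 M potassium phosphate pH 7.4. Compound (in DMSO, final max 5%) preincubated 10 min with 18 µg protein. Substrate: [ethanolamine 1-³H]arachidonoylethanolamide, with 0.5% fatty-acid-free BSA, 10 min at 37 °C. Stopped with ethyl acetate. Aqueous [³H]ethanolamine counted by liquid scintillation.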

[5] = species on record: Rattus norvegicus; assay: Inhibition of MAGL in Wistar rat cerebellar membrane assessed as remaining enzyme activity at 1 mM; values are per cent of control; conditions: Cerebellum
[6] = species on record: Rattus norvegicus; assay: Inhibition of MAGL in Wistar rat cerebellar membrane assessed as remaining enzyme activity at 100 uM; values are per cent of control; conditions: Cerebellum
[7] = biological target: T1, Fatty-acid amide hydrolase 1 (Rattus norvegicus); assay: Inhibition of FAAH activity in Wistar rat brain at 10 uM; procedure, shortened: as §2

SMILES | IC50 [4] [nM] | residual activity [6] [%] | other results
O=C(Nc1cccc(C(=O)c2nc3ccccc3o2)c1)NC1CCCC1 |  |  | Activity [1]: inactive; residual activity [2]: 94%
O=C(c1cccc(NC(=O)C2CCCC2)c1)c1nc2ccccc2o1 |  |  | Activity [1]: inactive; residual activity [2]: 95%
Cc1cccc(CNC(=O)Oc2cccc(C(=O)c3nc4ccccc4o3)c2)c1 | 32 |  | IC50 [3]: 16000 nM; residual activity [5]: 11%
CCNC(=O)Oc1cccc(C(=O)c2nc3ccccc3o2)c1 | 379 | 75 | 
CCCNC(=O)Oc1cccc(C(=O)c2nc3ccccc3o2)c1 | 109 | 57 | 
Cc1ccccc1CNC(=O)Oc1ccc(C(=O)c2nc3ccccc3o2)cc1 | 137 |  | IC50 [3]: 25000 nM; residual activity [5]: 11%
CCCNC(=O)Oc1cccc(C(=O)c2nc3ccccc3s2)c1 | 143 | 70 | 
O=C(NC1CCCC1)Oc1cccc(C(=O)c2nc3ccccc3s2)c1 | 47 | 71 | 
O=C(NC1CCCCC1)Oc1cccc(C(=O)c2nc3ccccc3s2)c1 | 56 | 79 | 
O=C(NC1CCCC1)Oc1cccc(C(=O)c2nc3ccccc3o2)c1 | 28 | 54 | 
O=C(NCc1ccccc1)Oc1cccc(C(=O)c2nc3ccccc3s2)c1 | 121 | 75 | 
CCNC(=O)Oc1cccc(C(=O)c2nc3ccccc3s2)c1 | 238 | 80 | 
Cc1cccc(CNC(=O)Oc2cccc(C(=O)c3nc4ccccc4s3)c2)c1 | 38 |  | IC50 [3]: 23000 nM; residual activity [5]: 11%
O=C(NCc1ccccc1)Oc1cccc(C(=O)c2nc3ccccc3o2)c1 | 152 | 57 | 
CCCCNC(=O)Oc1cccc(C(=O)c2nc3ccccc3s2)c1 | 103 | 76 | 
O=C(Nc1cccc(C(=O)c2nc3ccccc3o2)c1)OC1CCCC1 |  |  | Activity [1]: inactive; residual activity [2]: 95%
O=C(NC1CCCCC1)Oc1cccc(C(=O)c2nc3ccccc3o2)c1 | 47 | 83 | 
O=C(c1cccc(OC(=O)C2CCCC2)c1)c1nc2ccccc2o1 |  |  | Activity [1]: inactive; residual activity [2]: 88%
CCCCNC(=O)Oc1cccc(C(=O)c2nc3ccccc3o2)c1 | 54 | 59 | 
O=C(c1cccc(OCc2ccccc2)c1)c1nc2ccccc2s1 |  |  | inhibition [1]: inactive; Activity [7]: inactive
O=C(NC1CCCC1)Oc1ccc(C(=O)c2nc3ccccc3o2)cc1 | 288 |  | IC50 [3]: 14000 nM
O=C(c1cccc(OCc2ccccc2)c1)c1nc2ccccc2o1 |  |  | Activity [1]: inactive; Activity [7]: inactive
